Data from ChEMBL document CHEMBL1143155, “Synthesis and SAR of selective muscarinic acetylcholine receptor subtype 1 (M1 mAChR) antagonists” (Bioorg Med Chem Lett, 2008).
Where a chain is given by its changes, count along the chain named. Calls of active or inactive are those of the source. No cut-off for these calls is given here.

Experiments:
[1] = biological target: T1, Muscarinic acetylcholine receptor M1 (Homo sapiens) (UniProt P11229); test: Inhibition of human muscarinic M1 receptor
T1 sequence (whole entry): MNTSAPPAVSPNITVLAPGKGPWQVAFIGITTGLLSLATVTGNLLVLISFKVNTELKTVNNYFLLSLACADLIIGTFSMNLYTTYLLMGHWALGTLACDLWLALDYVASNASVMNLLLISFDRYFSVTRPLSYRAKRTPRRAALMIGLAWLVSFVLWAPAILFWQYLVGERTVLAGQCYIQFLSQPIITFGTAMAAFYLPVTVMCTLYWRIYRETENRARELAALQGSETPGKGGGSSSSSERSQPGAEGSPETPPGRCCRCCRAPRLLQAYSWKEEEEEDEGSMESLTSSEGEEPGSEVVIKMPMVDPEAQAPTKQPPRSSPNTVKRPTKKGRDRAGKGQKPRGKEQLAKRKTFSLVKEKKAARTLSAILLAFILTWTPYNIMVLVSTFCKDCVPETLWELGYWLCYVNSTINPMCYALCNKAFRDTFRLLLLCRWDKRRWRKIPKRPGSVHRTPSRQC

[2] = biological target: T2, Muscarinic acetylcholine receptor M4 (Rattus norvegicus, UniProt P08485); test: Antagonist activity at rat muscarinic M4 receptor expressed in CHO cells by calcium mobilization assay; assay type: functional, cell-based
T2 sequence (P08485 whole entry): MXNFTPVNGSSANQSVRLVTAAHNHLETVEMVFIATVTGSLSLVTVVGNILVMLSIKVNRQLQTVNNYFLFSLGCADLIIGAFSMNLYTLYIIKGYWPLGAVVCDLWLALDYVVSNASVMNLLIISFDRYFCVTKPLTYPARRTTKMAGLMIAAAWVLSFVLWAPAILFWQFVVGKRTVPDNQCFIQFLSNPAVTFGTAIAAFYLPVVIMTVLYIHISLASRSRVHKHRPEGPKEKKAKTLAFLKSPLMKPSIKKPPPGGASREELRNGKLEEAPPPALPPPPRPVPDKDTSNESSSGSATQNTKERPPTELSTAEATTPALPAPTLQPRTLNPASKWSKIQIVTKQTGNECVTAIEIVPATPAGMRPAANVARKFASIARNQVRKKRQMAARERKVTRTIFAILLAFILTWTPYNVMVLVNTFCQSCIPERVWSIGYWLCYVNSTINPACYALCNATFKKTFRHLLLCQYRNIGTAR

[3] = biological target: T3, Muscarinic acetylcholine receptor M1 (Rattus norvegicus, UniProt P08482); test: Antagonist activity at rat muscarinic M1 receptor expressed in CHO cells by calcium mobilization assay; assay type: functional, cell-based
T3 sequence (P08482 whole entry): T1 sequence (whole entry) with A5V, T254S, P309S, R320K, A337G, I413V

Rattus norvegicus [4] = species on record: Rattus norvegicus; test: Selectivity for rat muscarinic M1 receptor over rat muscarinic M5 receptor by calcium mobilization assay
[5] = biological target: T4, Muscarinic acetylcholine receptor M3 (Rattus norvegicus, UniProt P08483); test: Displacement of [3H]NMS from rat muscarinic M3 receptor expressed in CHO cells; assay type: cell-based
T4 sequence (P08483 whole entry): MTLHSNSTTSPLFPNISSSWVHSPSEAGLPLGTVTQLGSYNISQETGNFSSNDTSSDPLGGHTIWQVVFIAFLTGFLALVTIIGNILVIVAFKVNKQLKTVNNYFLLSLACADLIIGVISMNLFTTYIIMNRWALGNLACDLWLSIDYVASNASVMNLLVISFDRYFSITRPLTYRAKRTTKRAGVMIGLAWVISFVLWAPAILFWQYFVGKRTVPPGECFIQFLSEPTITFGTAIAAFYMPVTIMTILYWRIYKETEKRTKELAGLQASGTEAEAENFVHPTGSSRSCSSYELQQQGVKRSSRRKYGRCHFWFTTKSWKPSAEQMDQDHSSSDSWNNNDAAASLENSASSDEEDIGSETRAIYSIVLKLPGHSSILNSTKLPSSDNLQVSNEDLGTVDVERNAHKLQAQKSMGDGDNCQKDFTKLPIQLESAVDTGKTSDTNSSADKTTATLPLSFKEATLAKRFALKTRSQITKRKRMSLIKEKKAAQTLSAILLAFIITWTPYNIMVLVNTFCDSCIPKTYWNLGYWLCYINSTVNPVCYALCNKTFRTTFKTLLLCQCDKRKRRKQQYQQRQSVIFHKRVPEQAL

[6] = biological target: T3, Muscarinic acetylcholine receptor M1; test: Displacement of [3H]NMS from rat muscarinic M1 receptor expressed in CHO cells; assay type: cell-based
Procedure, shortened: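 Competition binding against the orthosteric radioligand [³H]-N-methylscopolamine on rat mAChR subtypes from CHO cell lines, with atropine as positive control. Ki values are averages of three independent experiments.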

[7] = biological target: T5, Muscarinic acetylcholine receptor M5 (Rattus norvegicus, UniProt P08911); test: Displacement of [3H]NMS from rat muscarinic M5 receptor expressed in CHO cells; assay type: cell-based
T5 sequence (P08911 whole entry): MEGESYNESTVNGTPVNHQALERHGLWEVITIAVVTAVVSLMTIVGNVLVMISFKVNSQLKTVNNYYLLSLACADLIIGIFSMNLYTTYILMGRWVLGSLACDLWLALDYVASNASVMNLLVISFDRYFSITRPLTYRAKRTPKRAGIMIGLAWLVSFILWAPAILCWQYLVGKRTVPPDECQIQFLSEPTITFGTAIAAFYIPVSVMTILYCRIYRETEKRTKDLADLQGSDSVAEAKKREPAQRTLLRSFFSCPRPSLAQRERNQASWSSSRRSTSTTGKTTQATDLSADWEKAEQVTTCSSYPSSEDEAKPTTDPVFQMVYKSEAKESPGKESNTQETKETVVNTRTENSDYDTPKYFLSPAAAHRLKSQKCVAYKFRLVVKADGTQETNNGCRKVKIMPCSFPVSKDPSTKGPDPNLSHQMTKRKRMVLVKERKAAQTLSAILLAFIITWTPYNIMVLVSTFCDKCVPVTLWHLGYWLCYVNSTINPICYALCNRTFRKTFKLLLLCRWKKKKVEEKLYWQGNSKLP

[8] = biological target: T6, Muscarinic acetylcholine receptor M2 (Rattus norvegicus, UniProt P10980); test: Displacement of [3H]NMS from rat muscarinic M2 receptor expressed in CHO cells; assay type: cell-based
T6 sequence (P10980 whole entry): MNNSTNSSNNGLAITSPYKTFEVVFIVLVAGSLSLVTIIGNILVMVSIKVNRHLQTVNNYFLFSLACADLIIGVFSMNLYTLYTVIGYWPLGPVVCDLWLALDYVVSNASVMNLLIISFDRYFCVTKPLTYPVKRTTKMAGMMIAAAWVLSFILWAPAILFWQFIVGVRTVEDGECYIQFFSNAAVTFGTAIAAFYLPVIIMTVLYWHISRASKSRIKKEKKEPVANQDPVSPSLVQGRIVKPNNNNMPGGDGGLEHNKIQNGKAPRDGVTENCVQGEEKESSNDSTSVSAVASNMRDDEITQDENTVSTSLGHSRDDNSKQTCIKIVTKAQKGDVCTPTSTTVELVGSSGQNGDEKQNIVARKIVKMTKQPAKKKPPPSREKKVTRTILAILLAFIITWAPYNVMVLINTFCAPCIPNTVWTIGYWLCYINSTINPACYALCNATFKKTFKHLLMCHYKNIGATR

Rattus norvegicus [9] = species on record: Rattus norvegicus; test: Selectivity for rat muscarinic M1 receptor over rat muscarinic M3 receptor by calcium mobilization assay
[10] = biological target: T5, Muscarinic acetylcholine receptor M5; test: Antagonist activity at rat muscarinic M5 receptor expressed in CHO cells by calcium mobilization assay; assay type: functional, cell-based
[11] = biological target: T4, Muscarinic acetylcholine receptor M3; test: Antagonist activity at rat muscarinic M3 receptor expressed in CHO cells by calcium mobilization assay; assay type: functional, cell-based
Rattus norvegicus [12] = species on record: Rattus norvegicus; test: Selectivity for rat muscarinic M1 receptor over rat muscarinic M4 receptor by calcium mobilization assay
[13] = biological target: T6, Muscarinic acetylcholine receptor M2; test: Antagonist activity at rat muscarinic M2 receptor expressed in CHO cells by calcium mobilization assay; assay type: functional, cell-based
[14] = biological target: T2, Muscarinic acetylcholine receptor M4; test: Displacement of [3H]NMS from rat muscarinic M4 receptor expressed in CHO cells; assay type: cell-based

| Activity [1] | IC50 [2] [µM] | IC50 [3] [µM] | Ratio IC50 (Rattus norvegicus [4]) | Ki [5] [µM] | Ki [6] [µM] | Ki [7] [µM] | Ki [8] [µM] | Ratio IC50 (Rattus norvegicus [9]) | IC50 [10] [µM] | IC50 [11] [µM] | Ratio IC50 (Rattus norvegicus [12]) | IC50 [13] [µM] | Ki [14] [µM] | SMILES |
| --- | --- | --- | --- | --- | --- | --- | --- | --- | --- | --- | --- | --- | --- | --- |
| Active | 5.1 | 0.58 | – | – | – | – | – | – | – | – | – | – | – | CCCCOc1cccc(C(=O)Nc2ccc(N3CCN(CC)CC3)c(Cl)c2)c1 |
| – | > 150 | 0.44 | 2.4 | 0.0748 | 0.0127 | 0.0857 | 0.338 | 7 | 1.1 | 3.1 | > 340 | 3.5 | 0.445 | CCN1CCN(c2ccc(NC(=O)CCC3CCCC3)cc2Cl)CC1 |
| – | > 150 | 5.6 | > 26 | – | – | – | – | > 26 | > 150 | > 150 | > 26 | > 150 | – | CCN1CCN(c2ccc(NC(=O)Cc3ccc(F)cc3)cc2Cl)CC1 |
| – | > 150 | 18.8 | – | – | – | – | – | – | > 150 | > 150 | – | > 150 | – | CCN1CCN(c2ccc(NC(=O)COCc3ccccc3)cc2Cl)CC1 |
| Active | 7.9 | 0.49 | – | – | – | – | – | – | > 150 | > 150 | – | > 150 | – | CCCCCC(=O)Nc1ccc(N2CCN(CC)CC2)c(Cl)c1 |
| – | 20 | 1.15 | – | – | – | – | – | – | 13 | 24 | – | 29 | – | CCN1CCN(c2ccc(NC(=O)[C@H]3C[C@@H]3c3ccccc3)cc2Cl)CC1 |
| – | 18 | 1.1 | 6.9 | – | – | – | – | 63 | 7.6 | 70 | 16 | 52 | – | CCN1CCN(c2ccc(NC(=O)CCc3ccccc3)cc2Cl)CC1 |
| – | > 150 | 3.3 | > 45 | – | – | – | – | > 45 | > 150 | > 150 | > 45 | > 150 | – | CCN1CCN(c2ccc(NC(=O)COc3ccccc3)cc2Cl)CC1 |
| – | – | – | 20 | – | – | – | – | 20 | – | – | 20 | – | – | CN1CCN(CC(=O)N2c3ccccc3C(=O)Nc3cccnc32)CC1 |
| – | > 150 | 4.6 | > 32 | – | – | – | – | > 32 | > 150 | > 150 | > 32 | > 150 | – | CCN1CCN(c2ccc(NC(=O)C3CCCCC3)cc2Cl)CC1 |
| – | 66 | 5 | – | – | – | – | – | – | > 150 | > 150 | – | > 150 | – | CCN1CCN(c2ccc(NC(=O)c3ccccc3)cc2Cl)CC1 |
| – | > 150 | > 150 | – | – | – | – | – | – | > 150 | > 150 | – | > 150 | – | CCN1CCN(c2ccc(NC(=O)CC(C)(C)C)cc2Cl)CC1 |

| SMILES | Activity [1] | IC50 [2] [µM] | IC50 [3] [µM] | Ratio IC50 (Rattus norvegicus [4]) | Ki [5] [µM] | Ki [6] [µM] | Ki [7] [µM] | Ki [8] [µM] | Ratio IC50 (Rattus norvegicus [9]) | IC50 [10] [µM] | IC50 [11] [µM] | Ratio IC50 (Rattus norvegicus [12]) | IC50 [13] [µM] | Ki [14] [µM] |
| --- | --- | --- | --- | --- | --- | --- | --- | --- | --- | --- | --- | --- | --- | --- |
| CCCC(=O)Nc1ccc(N2CCN(CC)CC2)c(Cl)c1 | – | > 150 | > 150 | – | – | – | – | – | – | > 150 | > 150 | – | > 150 | – |
